Results from ChEMBL document CHEMBL1152594, “The design and optimization of a series of 2-(pyridin-2-yl)-1H-benzimidazole compounds as allosteric glucokinase activators” (Bioorg Med Chem, 2009).
Calls of active or inactive are those of the source. The calls are words filed in the database; no cut-off is given here.

What was measured:
[1] = target: T1, Hexokinase-4 (Homo sapiens, UniProt P35557); experiment: Activation of human liver glucokinase expressed in Escherichia coli at 10 mM glucose concentration by glucose-6-phosphate coupled continuous spectrophotometric assay
T1 sequence (P35557 whole entry): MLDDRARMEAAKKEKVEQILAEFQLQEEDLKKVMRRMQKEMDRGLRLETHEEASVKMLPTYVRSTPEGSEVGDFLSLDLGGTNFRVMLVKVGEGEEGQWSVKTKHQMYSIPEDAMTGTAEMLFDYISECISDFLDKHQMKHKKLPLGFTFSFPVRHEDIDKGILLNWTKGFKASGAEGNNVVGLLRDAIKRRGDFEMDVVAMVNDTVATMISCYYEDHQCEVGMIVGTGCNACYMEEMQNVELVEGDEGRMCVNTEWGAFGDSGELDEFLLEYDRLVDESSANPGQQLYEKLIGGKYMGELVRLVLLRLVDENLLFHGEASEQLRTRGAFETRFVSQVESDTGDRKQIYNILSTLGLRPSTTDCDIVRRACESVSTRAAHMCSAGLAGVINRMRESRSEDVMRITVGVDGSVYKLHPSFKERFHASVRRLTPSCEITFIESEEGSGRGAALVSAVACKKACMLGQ

[2] = target: T1, Hexokinase-4; experiment: Activation of human liver glucokinase expressed in Escherichia coli at 2.5 mM glucose concentration by glucose-6-phosphate coupled continuous spectrophotometric assay
[3] = Cmax in Beagle dog at 0.3 mg/kg, iv and 1 mg/kg, po; conditions: in vivo
[4] = tested on: Rattus norvegicus; experiment: Hypoglycemic efficacy in Wistar rat assessed as reduction in area under the glucose curve at 1 mg/kg, po by oral glucose tolerance test; type: functional; set-up: scale not given: the % may be the effect or the level left
How it was run: (§1)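 In the Wistar rat OGTT, the compound was given orally. […] Groups were compared by one-way ANOVA followed by Dunnett's test, with significance at p < 0.05.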

[5] = Half life in Beagle dog at 0.3 mg/kg, iv and 1 mg/kg, po; conditions: in vivo
[6] = Oral bioavailability in Beagle dog at 1 mg/kg, po; conditions: in vivo
[7] = Half life in Sprague-Dawley rat at 1 mg/kg, iv and 3 mg/kg, po; type: ADME, organism-based; conditions: in vivo
How it was run: (§2)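 Male SD rats received 1 mg/kg iv or 3 mg/kg po. Plasma AUC, Cmax, T1/2, CLp and oral bioavailability (F) were derived from these dosings.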

[8] = Plasma clearance in Sprague-Dawley rat at 1 mg/kg, iv and 3 mg/kg, po; type: ADME, organism-based
How it was run: as §2

[9] = tested on: Mus musculus; experiment: Hypoglycemic efficacy in high-fat diet-induced mouse assessed as acute glucose lowering at 10 mg/kg, po; type: functional, organism-based; set-up: dose 10 mg/kg
How it was run: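 They received compound orally in 0.5% methylcellulose vehicle, or vehicle alone. Blood glucose was measured just before dosing and at 1, 2, 3 and 4 h after.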

[10] = AUC in Sprague-Dawley rat at 1 mg/kg, iv and 3 mg/kg, po; type: ADME, organism-based; conditions: plasma
How it was run: as §2

[11] = AUC in Beagle dog at 0.3 mg/kg, iv and 1 mg/kg, po; conditions: plasma
[12] = tested on: Rattus norvegicus; experiment: Hypoglycemic efficacy in Wistar rat assessed as reduction in area under the glucose curve at 3 mg/kg, po by oral glucose tolerance test; type: functional; set-up: scale not given: the % may be the effect or the level left
How it was run: as §1

[13] = Oral bioavailability in Sprague-Dawley rat at 3 mg/kg, po; type: ADME, organism-based; conditions: in vivo
How it was run: as §2

[14] = Cmax in Sprague-Dawley rat at 1 mg/kg, iv and 3 mg/kg, po; type: ADME, organism-based; conditions: in vivo
How it was run: as §2

SMILES	EC50 [1]	EC50 [2]	Activity [9]	also measured
CCS(=O)(=O)c1ccc(Oc2cc3nc(-c4ccccn4)[nH]c3cc2CN2CCNC2=O)cc1	> 5000 nM	> 5000 nM	–	–
CCS(=O)(=O)c1ccc(Oc2cc3nc(-c4ccccn4)[nH]c3cc2CN2CCOCC2=O)cc1	100 nM	280 nM	–	–
CCS(=O)(=O)c1ccc(Oc2cc3nc(-c4ccccn4)[nH]c3cc2CN2CCCC2)cc1	> 5000 nM	> 5000 nM	–	–
CCS(=O)(=O)c1ccc(Oc2cc3nc(-c4ccccn4)[nH]c3cc2Cc2nnnn2C)cc1	70 nM	410 nM	–	–
CCS(=O)(=O)c1ccc(Oc2cc3nc(-c4ccccn4)[nH]c3cc2CN2CCN(C)C2=O)cc1	80 nM	320 nM	–	–
CCS(=O)(=O)c1ccc(Oc2cc3nc(-c4ccccn4)[nH]c3cc2CN2C(=O)CCC2=O)cc1	40 nM	160 nM	Active	Cmax [3]: 400 nM; Activity [4]: 19%; half-life [5]: 384 min; bioavailability [6]: 41%; half-life [7]: 36 min; clearance [8]: 32 mL/min/kg; AUC [10]: 0.5 µM·h; AUC [11]: 4 µM·h; Activity [12]: 27%; bioavailability [13]: 16%; Cmax [14]: 400 nM
CCS(=O)(=O)c1ccc(Oc2cc3nc(-c4ccccn4)[nH]c3cc2CNC(C)=O)cc1	220 nM	1410 nM	–	–
CCS(=O)(=O)c1ccc(Oc2cc3nc(-c4ccccn4)[nH]c3cc2CN2C(=O)CN(C)C2=O)cc1	60 nM	180 nM	–	–
CCS(=O)(=O)c1ccc(Oc2cc3nc(-c4ccccn4)[nH]c3cc2CN2CCCC2=O)cc1	60 nM	350 nM	Active	–
CCS(=O)(=O)c1ccc(Oc2cc3nc(-c4ccccn4)[nH]c3cc2CN(C)C(C)=O)cc1	70 nM	300 nM	Active	–
CCN(Cc1cc2nc(-c3ccccn3)[nH]c2cc1Oc1ccc(S(=O)(=O)CC)cc1)C(C)=O	110 nM	500 nM	–	–
CCS(=O)(=O)c1ccc(Oc2cc3nc(-c4ccccn4)[nH]c3cc2CN2C(=O)COC2=O)cc1	20 nM	90 nM	inactive	–
CCS(=O)(=O)c1ccc(Oc2cc3[nH]c(-c4ccccn4)nc3cc2CCC(=O)N(C)C)cc1	120 nM	620 nM	–	–
CCS(=O)(=O)c1ccc(Oc2cc3nc(-c4ccccn4)[nH]c3cc2CN2CCCS2(=O)=O)cc1	90 nM	460 nM	–	–
CCS(=O)(=O)c1ccc(Oc2cc3nc(-c4ccccn4)[nH]c3cc2Cn2ccnc2)cc1	120 nM	430 nM	–	–
CCS(=O)(=O)c1ccc(Oc2cc3nc(-c4ccccn4)[nH]c3cc2CN2CCOC2=O)cc1	60 nM	250 nM	inactive	–
